In ChEMBL document CHEMBL1122662, “3-Hydroxy-alpha-methyltyrosine progenitors: synthesis and evaluation of some (2-oxo-1,3-dioxol-4-yl)methyl esters” (J Med Chem, 1984):

Tests used:
[1] = Compound was evaluated for its bioavailability after oral administration (200 mg) to Beagle dogs; assay type: ADME, organism-based, Canis lupus familiaris; details: dog, in vivo
Outline: (§1)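 Randomized cross-over in four male beagles fasted overnight and 6 h postdose, water ad libitum. Single oral doses equal to 200 mg methyldopa; 100 mg methyldopa iv as reference. Jugular blood through 10 h. Plasma deproteinized with HClO4, internal standard ethyldopa, analyzed by C-18 HPLC with amperometric detection. AUC by trapezoids plus terminal extrapolation. Systemic availability relative to iv by Kwan-Till, constant nonrenal clearance; mean ± SD.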

[2] = Compound was evaluated for its urinary recovery after oral administration (200 mg) to Beagle dogs; assay type: ADME, organism-based, Canis lupus familiaris; details: dog, urine, read-out: Activity
Outline: (§2)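 Four male beagles in cross-over, single oral doses equal to 200 mg methyldopa, 100 mg iv reference. Voided urine collected through 48 h, heated with HClO4 (99 °C, 15 min) to hydrolyze conjugates, methyldopa measured by HPLC-amperometry. Urinary recovery as % dose; renal clearance as total urinary recovery divided by plasma AUC; mean ± SD.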

[3] = Compound was evaluated for its renal clearance after oral administration (200 mg) to Beagle dogs; assay type: ADME, organism-based, Canis lupus familiaris; details: dog, in vivo, read-out: Renal clearance; outline: as §2
Rattus norvegicus [4] = experiment: Antihypertensive activity was evaluated in SH rats by measuring imax reduction in mean arterial pressure at 0.12 mM/kg dose administered perorally; equivalent to 25 mg/kg of methyldopa; assay type: functional, Artery; details: route oral
Outline: (§3)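 Unanesthetized male Wistar-Okamoto spontaneously hypertensive rats (290-350 g, 16-24 weeks), six per group, dosed orally at 0.12, 0.24 or 0.47 mmol/kg, equal to 25, 50 or 100 mg/kg methyldopa; doses based on base weight. Arterial pressure recorded continuously by transducer, mean pressure printed every 1/2 h. Initial pressure and maximum fall recorded, mean ± SE.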

Rattus norvegicus [5] = experiment: Antihypertensive activity was evaluated in SH rats by measuring max reduction in mean arterial pressure at 0.24 mM/kg dose administered perorally; equivalent to 50 mg/kg of methyldopa; assay type: functional, Artery; details: route oral; outline: as §3
Rattus norvegicus [6] = experiment: Antihypertensive activity was evaluated in SH rats by measuring max reduction in mean arterial pressure at 0.47 mM/kg dose administered perorally; equivalent to 100 mg/kg of methyldopa; assay type: functional, Artery; details: route oral; outline: as §3
Rattus norvegicus [7] = experiment: Antihypertensive activity was evaluated in SH rats by measuring initial mean arterial pressure at 0.12 mM/kg dose administered perorally; equivalent to 25 mg/kg of methyldopa; assay type: functional, Artery; details: route oral; outline: as §3
Rattus norvegicus [8] = experiment: Antihypertensive activity was evaluated in SH rats by measuring initial mean arterial pressure at 0.24 mM/kg dose administered perorally; equivalent to 50 mg/kg of methyldopa; assay type: functional, Artery; details: route oral; outline: as §3
Rattus norvegicus [9] = experiment: Antihypertensive activity was evaluated in SH rats by measuring initial mean arterial pressure at 0.47 mM/kg dose administered perorally; equivalent to 100 mg/kg of methyldopa; assay type: functional, Artery; details: route oral; outline: as §3
[10] = Systemic availability with respect to methyldopa was determined; assay type: ADME; outline: as §1
Rattus norvegicus [11] = experiment: Antihypertensive activity was evaluated in SH rats by measuring imax reduction in mean arterial pressure at 0.24 mM/kg dose administered perorally; equivalent to 50 mg/kg of methyldopa; assay type: functional, Artery; details: route oral; outline: as §3
[12] = Compound was evaluated for its bioavailability after intravenous administration (100 mg) to Beagle dogs
[13] = Compound was evaluated for its renal clearance after intravenous administration (100 mg) to Beagle dogs
[14] = Compound was evaluated for its urinary recovery after intravenous administration (100 mg) to Beagle dogs

Row | Compound | AUC [1] [µg·h/mL] | dose excreted [2] [%] | CL renal [3] [mL/min] | Max reduction in mean arterial pressure (Rattus norvegicus [4]) [mmHg] | Max reduction in mean arterial pressure (Rattus norvegicus [5]) [mmHg] | Max reduction in mean arterial pressure (Rattus norvegicus [6]) [mmHg] | Initial mean arterial pressure (Rattus norvegicus [7]) [mmHg] | Initial mean arterial pressure (Rattus norvegicus [8]) [mmHg] | Initial mean arterial pressure (Rattus norvegicus [9]) [mmHg] | Activity [10] [%] | Max reduction in mean arterial pressure (Rattus norvegicus [11]) [mmHg] | AUC [12] [ng·h/mL] | Renal clearance [13] [mL/min] | Activity [14] [%]
1 | CC(N)(Cc1ccc(O)c(O)c1)C(=O)OCc1oc(=O)oc1C(C)(C)C (stereo not given) | 37.4 | 31.4 | 29.3 | 24 | 45 | 93 | 182 | 172 | 185 | 55.7 | – | – | – | –
2 | Cc1oc(=O)oc1COC(=O)C(C)(N)Cc1ccc(O)c(O)c1 (stereo not given) | 61.7 | 53.2 | 29.2 | 29 | 38 | 52 | 180 | 172 | 164 | 94.2 | – | – | – | –
3 | CC(OC(=O)C(C)(C)C)OC(=O)C(C)(N)Cc1ccc(O)c(O)c1.Cl (stereo not given) | – | – | – | 23 | 60 | 83 | 181 | 181 | 179 | – | – | – | – | –
4 | C[C@](N)(Cc1ccc(O)c(O)c1)C(=O)O [METHYLDOPA] | 58.3 | 54.2 | 31.9 | – | – | – | – | 174 | – | 92.1 | 37 | 32600 | 31.8 | 57.7
